This passage reports MIC and Ratio results from ChEMBL document CHEMBL1154648, “1,3-Dipolar cycloaddition of C-aryl-N-phenylnitrones to (R)-1-(1-phenylethyl)-3-[(E)-arylmethylidene]tetrahydro-4(1H)-pyridinones: synthesis and antimycobacterial evaluation of enantiomerically pure spiroisoxazolidines” (2010).

≈ marks a conversion by molar mass, not a printed value.

One assay deals with Mycobacterium tuberculosis. The assay is described as follows: Antitubercular activity against Mycobacterium tuberculosis H37Rv after 28 days by agar dilution method. Type of assay: functional. To be noted: 672 h. In short, it runs like this: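 Tenfold serial dilutions were incorporated into Middlebrook 7H11 agar with OADC. The H37Rv inoculum came from fresh 7H11/OADC slants, set to 1 mg/mL wet weight in 0.05% Tween 80 saline and diluted 10^-2 (about 10^7 cfu/mL). 5 µL was spotted per tube and incubated at 37 °C, read at 28 days. MIC was the lowest concentration giving complete growth inhibition, tested in triplicate.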
What is called MIC is the smallest concentration in the dilution series that meets the test's criterion for growth inhibition. A low value points to a more susceptible organism. The compound `Cc1ccc([C@H]2[C@@H](c3cccs3)[C@@]3(CN([C@H](C)c4ccccc4)CCC3=O)ON2c2ccccc2)cc1` registered an MIC of 24.6 µM (≈ 12.5 µg/mL).

`NNC(=O)c1ccncc1` [ISONIAZID] came in with an MIC of 0.36 µM (≈ 0.0494 µg/mL).

`Cc1ccc([C@H]2[C@@H](c3ccccc3)N(c3ccccc3)O[C@@]23CN([C@H](C)c2ccccc2)CCC3=O)cc1` yielded an MIC of 24.9 µM (≈ 12.5 µg/mL).

In turn, `C[C@H](c1ccccc1)N1CCC(=O)[C@]2(C1)ON=C(c1ccccc1)[C@H]2c1ccccc1` yielded an MIC of 60.9 µM (≈ 25 µg/mL).

In turn, `C[C@H](c1ccccc1)N1CCC(=O)[C@]2(C1)ON=C(c1ccc(Cl)cc1)[C@H]2c1cccc2ccccc12` had an MIC of 25.2 µM (≈ 12.5 µg/mL).

`C[C@H](c1ccccc1)N1CCC(=O)[C@@]2(C1)[C@@H](c1ccccc1)ON(c1ccccc1)[C@@H]2c1ccccc1`: the MIC was found to be 25.6 µM (≈ 12.5 µg/mL).

The compound `C[C@H](c1ccccc1)N1CCC(=O)[C@]2(C1)ON=C(c1ccccc1)[C@H]2c1cccc2ccccc12` had an MIC of 27.1 µM (≈ 12.5 µg/mL).

For `Cc1ccc([C@H]2N(c3ccccc3)O[C@H](c3ccccc3)[C@@]23CN([C@H](C)c2ccccc2)CCC3=O)cc1`, the MIC amounted to 24.9 µM (≈ 12.5 µg/mL).

In the case of `Cc1ccc([C@@H]2C(c3ccc(Cl)cc3)=NO[C@]23CN([C@H](C)c2ccccc2)CCC3=O)cc1`, the MIC was found to be 6.82 µM (≈ 3.13 µg/mL). This MIC lies about 3.7-fold lower than the previous one.

With `Cc1ccc([C@@H]2[C@H](c3ccccc3)N(c3ccccc3)O[C@]23CN([C@H](C)c2ccccc2)CCC3=O)cc1`, the MIC is 12.4 µM (≈ 6.25 µg/mL).

In the case of `C[C@H](c1ccccc1)N1CCC(=O)[C@]2(C1)ON(c1ccccc1)[C@@H](c1ccccc1)[C@H]2c1ccccc1Cl`, inhibition of growth (MIC) required 23.9 µM (≈ 12.5 µg/mL).

The compound `Cc1ccc([C@H]2[C@@H](c3ccccc3)[C@@]3(CN([C@H](C)c4ccccc4)CCC3=O)ON2c2ccccc2)cc1` registered an MIC of 49.7 µM (≈ 25 µg/mL).

Compound `C[C@H](c1ccccc1)N1CCC(=O)[C@]2(C1)ON(c1ccccc1)[C@@H](c1ccccc1)[C@H]2c1cccs1` had an MIC of 6.33 µM (≈ 3.13 µg/mL).

`Cc1ccc([C@@H]2[C@H](c3ccccc3)[C@]3(CN([C@H](C)c4ccccc4)CCC3=O)ON2c2ccccc2)cc1` gave an MIC of 49.7 µM (≈ 25 µg/mL).

`C[C@H](c1ccccc1)N1CCC(=O)[C@@]2(C1)ON(c1ccccc1)[C@H](c1ccccc1)[C@@H]2c1ccccc1Cl` displayed an MIC of 5.98 µM (≈ 3.13 µg/mL).

On to `Cc1ccc([C@@H]2[C@H](c3ccccc3Cl)[C@]3(CN([C@H](C)c4ccccc4)CCC3=O)ON2c2ccccc2)cc1`, for which the MIC was found to be 11.6 µM (≈ 6.25 µg/mL).

As for `Cc1ccc([C@@H]2[C@H](c3ccc(Cl)cc3)[C@]3(CN([C@H](C)c4ccccc4)CCC3=O)ON2c2ccccc2)cc1`, the lowest concentration to inhibit growth (MIC) was 23.3 µM (≈ 12.5 µg/mL).

`CC[C@@H](CO)NCCN[C@@H](CC)CO` [ETHAMBUTOL] yielded an MIC of 7.64 µM (≈ 1.56 µg/mL).

`CO[C@H]1/C=C/O[C@@]2(C)Oc3c(C)c(O)c4c(O)c(c(/C=N/N5CCN(C)CC5)c(O)c4c3C2=O)NC(=O)/C(C)=C\C=C\[C@H](C)[C@H](O)[C@@H](C)[C@@H](O)[C@@H](C)[C@H](OC(C)=O)[C@@H]1C` [RIFAMPIN] yielded a minimum inhibitory concentration (MIC) of 0.12 µM (≈ 0.0988 µg/mL).

As for `C[C@H](c1ccccc1)N1CCC(=O)[C@]2(C1)ON=C(c1ccccc1)[C@H]2c1ccccc1Cl`, 7.03 µM (≈ 3.13 µg/mL) was the least that counted as inhibitory (MIC).

In the case of `C[C@H](c1ccccc1)N1CCC(=O)[C@@]2(C1)ON=C(c1ccc(Cl)cc1)[C@H]2c1ccccc1`, 14.1 µM (≈ 6.25 µg/mL) was the least that counted as inhibitory (MIC).

Turning to `Cc1ccc([C@@H]2[C@H](c3ccc(C)cc3)[C@]3(CN([C@H](C)c4ccccc4)CCC3=O)ON2c2ccccc2)cc1`, the MIC was 3.02 µM (≈ 1.56 µg/mL). This MIC is about 4.7-fold lower than that of the compound before.

`C[C@H](c1ccccc1)N1CCC(=O)[C@]2(C1)ON=C(c1ccccc1)[C@H]2c1ccc(Cl)cc1`: it took 14.1 µM (≈ 6.25 µg/mL) to inhibit growth (MIC).

For `Cc1ccc([C@@H]2[C@H](c3ccc(C)cc3)N(c3ccccc3)O[C@]23CN([C@H](C)c2ccccc2)CCC3=O)cc1`, the MIC turned out to be 6.06 µM (≈ 3.13 µg/mL).

Compound `C[C@H](c1ccccc1)N1CCC(=O)[C@]2(C1)ON=C(c1ccc(Cl)cc1)[C@H]2c1ccccc1Cl` displayed an MIC of 3.25 µM (≈ 1.56 µg/mL). Compared with the last compound, the MIC is about 1.9-fold lower.

Compound `Cc1ccc([C@@H]2C(c3ccccc3)=NO[C@]23CN([C@H](C)c2ccccc2)CCC3=O)cc1` displayed an MIC of 14.7 µM (≈ 6.25 µg/mL).

In the case of `C[C@H](c1ccccc1)N1CCC(=O)[C@]2(C1)ON=C(c1ccc(Cl)cc1)[C@H]2c1ccc(Cl)cc1`, the MIC is 3.25 µM (≈ 1.56 µg/mL).

As to `Cc1ccc([C@H]2[C@@H](c3ccccc3Cl)[C@@]3(CN([C@H](C)c4ccccc4)CCC3=O)ON2c2ccccc2)cc1`, 11.6 µM (≈ 6.25 µg/mL) was the least that counted as inhibitory (MIC).

Regarding `Cc1ccc([C@H]2[C@@H](c3ccc(Cl)cc3)[C@@]3(CN([C@H](C)c4ccccc4)CCC3=O)ON2c2ccccc2)cc1`, inhibition of growth (MIC) required 11.6 µM (≈ 6.25 µg/mL).

`C[C@H](c1ccccc1)N1CCC(=O)[C@@]2(C1)ON(c1ccccc1)[C@H](c1ccccc1)[C@@H]2c1ccccc1` came in with an MIC of 25.6 µM (≈ 12.5 µg/mL).

With `C[C@H](c1ccccc1)N1CCC(=O)[C@]2(C1)ON(c1ccccc1)[C@@H](c1ccccc1)[C@H]2c1ccccc1`, 25.6 µM (≈ 12.5 µg/mL) was the least that counted as inhibitory (MIC). This lies in the double-digit micromolar range.

The next assay relates to Mycobacterium tuberculosis. The assay is described as follows: Ratio of MIC for drug to MIC for ethambutol against Mycobacterium tuberculosis H37Rv after 28 days by agar dilution method. It counts as functional.
Conditions: not given
`Cc1ccc([C@@H]2[C@H](c3ccc(C)cc3)[C@]3(CN([C@H](C)c4ccccc4)CCC3=O)ON2c2ccccc2)cc1`: the Ratio is 2.5.
